For nine molecules, MIC results are on record in ChEMBL document CHEMBL1157746, “Function-oriented synthesis of simplified caprazamycins: discovery of oxazolidine-containing uridine derivatives as antibacterial agents against drug-resistant bacteria” (J Med Chem, 2010).

Holding throughout (assay type): functional
The subject of assay [1] is Staphylococcus aureus. Put plainly: Antibacterial activity against methicillin-sensitive Staphylococcus aureus ATCC 29213 after 20 hrs by two fold microdilution broth method. The note with it: ATCC 29213, 20 h. The procedure, abridged:
(§1)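 NCCLS-recommended broth microdilution in cation-adjusted Mueller-Hinton broth; serial 2-fold compound dilutions; each well inoculated with 5×10⁴ CFU in 0.1 mL; incubated 35 °C for 20 h, then MIC (μg/mL) scored.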
(In general: Broth dilution looks for growth in wells or tubes with falling amounts of substance.)

Assay [2] deals with Staphylococcus aureus. As to the kind of experiment: Antibacterial activity against methicillin-resistant Staphylococcus aureus SR-3637 clinical isolate after 20 hrs by two fold microdilution broth method. The conditions noted are these: SR3637, 20 h. A digest of the protocol:
(§2)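 NCCLS broth microdilution in cation-adjusted Mueller-Hinton broth. Serial 2-fold compound dilutions, inoculum 5×10⁴ CFU per well in 0.1 mL. Plates incubated at 35 °C for 20 h, then MIC (μg/mL) scored. Strains are clinical isolates from Japanese hospitals: MRSA SR3637, VanA E. faecalis SR7914, VanA E. faecium SR7917.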

Assay [3] deals with Enterococcus faecalis. As to the kind of experiment: Antibacterial activity against Enterococcus faecalis ATCC 29212 after 20 hrs by two fold microdilution broth method. The note with it: ATCC 29212, 20 h. A digest of the protocol: as §1
Assay [4] has as its system Enterococcus faecalis. As to the kind of experiment: Antibacterial activity against vancomycin-resistant Enterococcus faecalis SR-7914 clinical isolate after 20 hrs by two fold microdilution broth method. The note with it: SR7914, 20 h. The procedure, abridged: as §2
For assay [5], the system named is Enterococcus faecium. As to the kind of experiment: Antibacterial activity against Enterococcus faecium ATCC 19434 after 20 hrs by two fold microdilution broth method. The note with it: ATCC 19434, 20 h. The procedure, abridged: as §1
Assay [6] relates to Enterococcus faecium. As to the kind of experiment: Antibacterial activity against vancomycin-resistant Enterococcus faecium SR-7917 clinical isolate after 20 hrs by two fold microdilution broth method. The note with it: SR7917, 20 h. The procedure, abridged:
as §2

≈ marks a conversion by molar mass, not a printed value. A value given as a limit tells only on which side of the number the result lay.

As to `CCCCCCCCCCCCCCCC(=O)N1[C@H](C(=O)OC(C)(C)C)[C@@H]([C@H]2O[C@@H](n3ccc(=O)[nH]c3=O)[C@H](O)[C@@H]2O)O[C@@H]1CN`, the MIC came to 8 mg/L (≈ 12.3 µM) in assay [1]; 16 mg/L (≈ 24.5 µM) in assay [2]; 4 mg/L (≈ 6.13 µM) in assay [3]; 2 mg/L (≈ 3.06 µM) in assay [4]; 4 mg/L (≈ 6.13 µM) in assay [5]; 4 mg/L (≈ 6.13 µM) in assay [6].

With `CCCCCCCCCCCCCCCC(=O)N1[C@H](C(=O)OC(C)(C)C)[C@@H]([C@H]2O[C@@H](n3ccc(=O)[nH]c3=O)[C@H](O)[C@@H]2O)O[C@@H]1CCN`, the MIC in assay [1] is 8 mg/L (≈ 12 µM); in assay [2] it was 16 mg/L (≈ 24 µM); in assay [3] it was 2 mg/L (≈ 3 µM); in assay [4], 2 mg/L (≈ 3 µM); in assay [5], 2 mg/L (≈ 3 µM); in assay [6], 8 mg/L (≈ 12 µM).

With `CCCCCCCCCCCCCCCCNC(=O)[C@@H]1[C@@H]([C@H]2O[C@@H](n3ccc(=O)[nH]c3=O)[C@H](O)[C@@H]2O)O[C@H](CN)N1C(C)=O.Cl`, the MIC worked out at 16 mg/L in assay [1]; 32 mg/L in assay [2]; 32 mg/L in assay [3]; 16 mg/L in assay [4]; 16 mg/L in assay [5]; 16 mg/L in assay [6].

With `CCCCCCCCCCCCCCCCNC(=O)[C@@H]1[C@@H]([C@H]2O[C@@H](n3ccc(=O)[nH]c3=O)[C@H](O)[C@@H]2O)O[C@H](CCN)N1C(C)=O.Cl`, the MIC in assay [1], in assay [2], in assay [3], in assay [4], in assay [5] and in assay [6] was 16 mg/L each time.

In the case of `CCCCCCCCCCCCCCCCNC(=O)[C@@H]1[C@@H]([C@H]2O[C@@H](n3ccc(=O)[nH]c3=O)[C@H](O)[C@@H]2O)O[C@H](CCCN)N1C(C)=O.Cl`, the MIC in assay [1] came to 16 mg/L; in assay [2], 32 mg/L; in assay [3], 16 mg/L; in assay [4], 16 mg/L; in assay [5], 16 mg/L; in assay [6] it was 16 mg/L.

`CCCCCCCCCCCCCCCC(=O)N1[C@H](C(=O)OC)[C@@H]([C@H]2O[C@@H](n3ccc(=O)[nH]c3=O)[C@H](O)[C@@H]2O)O[C@@H]1CCN=[N+]=[N-]`: the MIC was over 64 mg/L in assay [1]; over 64 mg/L in assay [2]; 16 mg/L (≈ 24.6 µM) in assay [3]; over 64 mg/L in assay [4]; 64 mg/L (≈ 98.3 µM) in assay [5]; 64 mg/L (≈ 98.3 µM) in assay [6].

Regarding `CCCCCCCCCCCCCCCC(=O)N1[C@H](C(=O)OC)[C@@H]([C@H]2O[C@@H](n3ccc(=O)[nH]c3=O)[C@H](O)[C@@H]2O)O[C@@H]1CCCN=[N+]=[N-]`, the MIC in assay [1] was over 64 mg/L; in assay [2] it was over 64 mg/L; in assay [3], 32 mg/L (≈ 48.1 µM); in assay [4] it was over 64 mg/L; in assay [5], over 64 mg/L; in assay [6], 64 mg/L (≈ 96.3 µM).

As to `CCCCCCCCCCCCCCCC(=O)O[C@H]1CN[C@@H]([C@H](O[C@@H]2O[C@H](CN)[C@@H](O)[C@H]2O)[C@H]2O[C@@H](n3ccc(=O)[nH]c3=O)[C@H](O)[C@@H]2O)C(=O)N(C)[C@@H]1C(=O)O` [DESMETHYLPALMITOYLCAPRAZOL], the MIC came out at 0.5 mg/L (≈ 0.625 µM) in assay [1]; 0.5 mg/L (≈ 0.625 µM) in assay [2]; 0.5 mg/L (≈ 0.625 µM) in assay [3]; 2 mg/L (≈ 2.5 µM) in assay [4]; 1 mg/L (≈ 1.25 µM) in assay [5]; 1 mg/L (≈ 1.25 µM) in assay [6].

As for `CN[C@H](CC(C)C)C(=O)N[C@H]1C(=O)N[C@@H](CC(N)=O)C(=O)N[C@H]2C(=O)N[C@H]3C(=O)N[C@H](C(=O)N[C@H](C(=O)O)c4cc(O)cc(O)c4-c4cc3ccc4O)[C@H](O)c3ccc(c(Cl)c3)Oc3cc2cc(c3O[C@@H]2O[C@H](CO)[C@@H](O)[C@H](O)[C@H]2O[C@H]2C[C@](C)(N)[C@H](O)[C@H](C)O2)Oc2ccc(cc2Cl)[C@H]1O` [VANCOMYCIN], the MIC in assay [3] is 1 mg/L (≈ 0.69 µM); in assay [4], over 64 mg/L; in assay [5], over 64 mg/L; in assay [6] it was over 64 mg/L.

The MIC is the lowest concentration that inhibits growth of the organism. Read a low MIC as inhibition by little substance.
